Our source for the Activity and Drug uptake values is ChEMBL document CHEMBL1157652, “Chemical biology studies on norrisolide” (Bioorg Med Chem, 2010).

The source made the active and inactive calls. The rule behind the calls is not given here.

Data set [1] has as its system NRK. The data set is described as follows: Golgi-disturbing activity in golgi apparatus of rat NRK cells assessed as golgi fragmentation after 60 mins by Hoechst 3342 staining-based immunofluorescence microscopy. It counts as functional. The gist of the method:
(§1)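 NRK cells grown in alpha MEM with 10% FCS, 2 mM glutamine and 25 mM Hepes pH 7.4 on coated coverslips. Compound at 30 µM working concentration (DMSO vehicle control) for 60 min at 37 °C. Cells then immunostained for mannosidase II with Alexa 594 secondary and Hoechst for nuclei, and scored by fluorescence microscopy at 60×.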

Data set [2] in a line: Drug localization in golgi apparatus of rat NRK cells after 10 mins by immunofluorescence microscopy. It is filed as ADME, cell-based. The gist of the method:
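Live NRK cells incubated with fluorescent probe for 10 min and imaged for Golgi-like perinuclear staining. For colocalization, cells were mildly fixed (2% formaldehyde, 90 s), immunostained for mannosidase II, then given probe at 25 μM for 30 min before mounting. Coumarin read at excitation 370 nm, emission 460 nm.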

Data set [3] concerns NRK. Put plainly: Golgi-disturbing activity in golgi apparatus of rat NRK cells assessed as fusion of golgi membrane fusion with endoplasmic reticulum at 7 uM after 60 mins by Hoechst 3342 staining-based immunofluorescence microscopy. It counts as functional, cell-based. The gist of the method: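 Agent applied for 60 min at 37 °C, with a DMSO control. Golgi read by immunofluorescence: rabbit mannosidase II primary, Alexa Fluor 594 secondary, Hoechst DNA stain, 60× fluorescence microscopy.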

Data set [4] relates to NRK. Put plainly: Golgi-disturbing activity in golgi apparatus of rat NRK cells assessed as partial golgi vesiculation after 60 mins by Hoechst 3342 staining-based immunofluorescence microscopy. It is filed as functional, cell-based. In short, it runs like this:
as §1

The subject of data set [5] is NRK. The data set is described as follows: Golgi-disturbing activity in golgi apparatus of rat NRK cells assessed as reversible golgi fragmentation after 60 mins by Hoechst 3342 staining-based immunofluorescence microscopy. It counts as functional, cell-based. In short, it runs like this:
(§2)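 After 1 h compound exposure (30 µM, 37 °C), NRK cells were either fixed directly or washed four times with PBS and kept in fresh complete medium at 37 °C (90 min per methods) before mannosidase II/Hoechst immunofluorescence to judge recovery of Golgi structure.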

The subject of data set [6] is NRK. Put plainly: Golgi-disturbing activity in golgi apparatus of rat NRK cells assessed as golgi fragmentation measured after 60 mins following drug washout by Hoechst 3342 staining-based immunofluorescence microscopy. It counts as functional, cell-based.
Data set [7] has as its system NRK. Put plainly: Golgi-disturbing activity in golgi apparatus of rat NRK cells assessed as golgi vesiculation after 60 mins by Hoechst 3342 staining-based immunofluorescence microscopy. It counts as functional, cell-based. The gist of the method:
as §1

The test system of data set [8] is NRK. The data set is described as follows: Golgi-disturbing activity in golgi apparatus of rat NRK cells assessed as reversible golgi vesiculation after 60 mins by Hoechst 3342 staining-based immunofluorescence microscopy. It is filed as functional, cell-based. The gist of the method: as §2
Data set [9] concerns NRK. Put plainly: Golgi-disturbing activity in golgi apparatus of rat NRK cells assessed as complete golgi vesiculation without fusion with endoplasmic reticulum at 30 uM after 60 mins by Hoechst 3342 staining-based immunofluorescence microscopy. It is filed as functional, cell-based. The gist of the method: as §1
The subject of data set [10] is NRK. The data set is described as follows: Golgi-disturbing activity in golgi apparatus of rat NRK cells assessed as golgi fragmentation after 60 mins by Hoechst 3342 staining-based immunofluorescence microscopy in presence of PKD inhibitor H89. It is filed as functional, cell-based. In short, it runs like this: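 NRK cells were pretreated with H-89 (20 µM) for 30 min, then incubated with compound for 1 h at 37 °C. Golgi was read by mannosidase II immunofluorescence with Hoechst counterstain.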

Data set [11] concerns NRK. Put plainly: Golgi-disturbing activity in golgi apparatus of rat NRK cells assessed as irreversible golgi fragmentation after 60 mins by Hoechst 3342 staining-based immunofluorescence microscopy. It is filed as functional, cell-based. The gist of the method:
as §2

Data set [12] has as its system NRK. Put plainly: Golgi-disturbing activity in golgi apparatus of rat NRK cells assessed as enhancement of nocodazole-induced golgi fragmentation after 60 mins by Hoechst 3342 staining-based immunofluorescence microscopy. It is filed as functional, cell-based. In short, it runs like this:
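NRK cells were pretreated with nocodazole (30 µM) for 60 min, then given compound for a further 60 min. Golgi was visualized by mannosidase II immunofluorescence with Hoechst nuclear stain.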

Data set [13] has as its system NRK. The data set is described as follows: Golgi-disturbing activity in golgi apparatus of rat NRK cells assessed as transport of GFP-fused VSV G protein from endoplasmic reticulum to golgi after 60 mins by protein transport assay. It counts as functional, cell-based. The gist of the method: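 NRK cells were transfected with tsO45 VSV-G-GFP using FuGene 6 and held at 40 °C for 20 h to arrest VSV-G in the ER. They were treated with compound (30 µM working) or DMSO for 1 h, then moved to 20 °C for 2 h with cycloheximide. VSV-G entry into the Golgi was judged by fluorescence microscopy against the Golgi marker.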

The test system of data set [14] is NRK. Put plainly: Golgi-disturbing activity in golgi apparatus of rat NRK cells assessed as transport of GFP-fused VSV G protein from fragmented golgi to plasma membrane after 60 mins by protein transport assay. It counts as functional, cell-based. The gist of the method:
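After transfection with tsO45 VSV-G-GFP, NRK cells were held at 40 °C for 20 h, then at 20 °C for 2 h with cycloheximide to hold VSV-G in the Golgi. Cells were then incubated with compound (30 µM working) or DMSO and shifted to 32 °C for 1 h. Arrival at the plasma membrane was imaged by fluorescence microscopy.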

Data set [15] has as its system NRK. Put plainly: Golgi-disturbing activity in golgi apparatus of rat NRK cells assessed as microtubule depolymerization-associated golgi fragmentation after 60 mins by Hoechst 3342 staining-based immunofluorescence microscopy.
Data set [16] deals with NRK. The data set is described as follows: Golgi-disturbing activity in golgi apparatus of rat NRK cells assessed as microtubule depolymerization-associated golgi fragmentation at 30 uM after 60 mins by Hoechst 3342 staining-based immunofluorescence microscopy. It is filed as functional, cell-based. The gist of the method:
as §1

In the case of `C=C([C@H]1[C@H]2CC(=O)O[C@H]2O[C@@H]1COC(=O)Cc1cc(=O)oc2cc(N(C)C)ccc12)[C@H]1CC[C@H]2C(C)(C)CCC[C@]12C`, in [1], the outcome was Active. The Drug uptake entry in data set [2] is reported as “Active”.
In the case of `C[C@H]1CCC/C=C/[C@@H]2C[C@H](O)C[C@H]2[C@H](O)/C=C/C(=O)O1`, the result in data set [3] was Active.
For the compound `CC(=O)[C@H]1O[C@@H]2OC(=O)C[C@@H]2[C@H]1OCc1ccccc1`, the outcome in data set [4], in [5] and in data set [6] was inactive.
As to `CN(C)c1ccc2c(CC(=O)NCC#Cc3cc(C(=O)O[C@H]4CC[C@H]5C(C)(C)CCC[C@]45C)c(OCC4CC4)cc3OCC3CC3)cc(=O)oc2c1`, in [2], the Drug uptake entry is “Active”. The result in [7] and in [8] was Active.
Consider `C=C([C@H]1[C@H]2CC(=O)O[C@H]2O[C@@H]1C(C)=O)[C@H]1CC[C@H]2C(C)(C)CCC[C@]12C`, for which the outcome in data set [4] and in [5] was Active.
For `CC(=O)O[C@H]1O[C@@H]2OC(=O)C[C@@H]2[C@H]1OCc1ccccc1`, the outcome in data set [4], in [5] and in data set [6] was inactive.
For the compound `CC1(C)CCC[C@]2(C)[C@@H](OC(=O)c3ccc(OCC4CC4)cc3OCC3CC3)CC[C@@H]12`, the outcome in data set [6] and in [7] was Active.
Regarding `C=C1CCC[C@H]2[C@](C)(CC3=C(O)C(=O)C=C(OC)C3=O)[C@@H](C)CC[C@]12C`, the result in data set [9], in data set [11] and in data set [1] was Active. Moreover, the result in data set [10] was inactive.
`C=C([C@H]1[C@H]2CC(=O)O[C@H]2O[C@@H]1C(C)=O)C(C)(C)C`: the result in [4], in data set [5] and in [6] was inactive.
For `C=C([C@@H]1[C@@H](OC(C)=O)O[C@@H]2OC(=O)C[C@@H]21)C(C)(C)C`, the outcome in data set [4], in [5] and in [6] was inactive.
In the case of `C=C([C@@H]1[C@@H](OC(C)=O)O[C@@H]2OC(=O)C[C@@H]21)[C@H]1CC[C@H]2C(C)(C)CCC[C@]12C`, the result in data set [12], in [10], in data set [14] and in [15] was Active. Moreover, in data set [13], the result was inactive.
On to `COC(=O)Nc1nc2cc(C(=O)c3cccs3)ccc2[nH]1`, for which the outcome in [16] was Active.
As to `C=C([C@H]1[C@H]2CC(=O)O[C@H]2O[C@@H]1CO)[C@H]1CC[C@H]2C(C)(C)CCC[C@]12C`, the result in data set [4] and in [5] was Active.
With `COc1ccc(C(=O)O[C@H]2CC[C@H]3C(C)(C)CCC[C@]23C)c(OC)c1`, the result in data set [5] and in [7] was Active.
